From ChEMBL document CHEMBL1125741, “Synthesis and anticonvulsant activity of imidooxy derivatives” (J Med Chem, 1991) come the findings set out here.

Calls of active or inactive are those of the source. The rule behind the calls is not given here.

For series [1], the system named is Gallus gallus. The experiment in a line: Compound was evaluated for effective dose by maximal electroshock test after intraperitoneal administration of the compound. Format: functional. Particulars: ip. The procedure, abridged:
(§1)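 Phase II quantitation, drug given ip. ED50 in the MES or scMet test was taken at the time of peak effect, with the peak time set in MES for some compounds and in scMet for others. Rotorod TD50 was taken at the time of peak neurologic deficit. Values are in mg/kg with 95% confidence limits. Protective index is TD50/ED50.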
A general note: Protection in the maximal electroshock model is a classic sign of anticonvulsant action.

The nature of series [2]: Time of peak effect (TPE) for activity. Type of series: ADME. Also noted: unit not given here. The procedure, abridged:
as §1

Series [3] relates to Gallus gallus. Put plainly: Toxicity test (number of animals exhibiting toxicity / number of animals tested) done at a dose 100 mg/kg against young chicks after 4 hr; 4/4. Type of series: organism-based. Further details: dose 100 mg/kg. The conditions noted are these: chicken, in vivo.
Series [4] concerns Gallus gallus. The experiment in a line: Toxicity test (number of animals exhibiting toxicity / number of animals tested) done at a dose 100 mg/kg against young chicks after 30 min; 8/8. Further details: dose 100 mg/kg. Type of series: organism-based. Particulars: chicken, in vivo, 0.5 h.
The nature of series [5]: Protective index which is the ratio of TD50 to ED50 of in maximal electroshock test. Type of series: functional. The procedure, abridged:
as §1

The test system of series [6] is Gallus gallus. Put plainly: Anticonvulsant activity by maximal electroshock test at a dose of 100 mg/kg against young chicks after 30 min; 2/3. Format: functional.
Series [7] is described as follows: Time of peak effect (TPE) for toxicity. Further details: unit not given here. In a few lines: as §1
Series [8] relates to Gallus gallus. Put plainly: Anticonvulsant activity by subcutaneous pentylenetetrazole test at a dose of 100 mg/kg against young chicks after 30 min; 0/0. Type of series: functional.
Series [9] is described as follows: Compound was evaluated for toxic dose at peak neurologic deficit after intraperitoneal administration of the compound. Format: ADME, organism-based, Gallus gallus. Particulars: chicken, in vivo, ip. In a few lines: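 Mice received compound dissolved or suspended in 30% polyethylene glycol 400 by intraperitoneal injection. Neurological toxicity was scored as failure on the rotorod test. Testing was run through the NINCDS Antiepileptic Drug Development Program.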

Series [10] in a line: Protective index which is the ratio of TD50 to ED50 of against subcutaneous pentylenetetrazole test. Type of series: functional. In a few lines: as §1
Series [11] has as its system Gallus gallus. The experiment in a line: Compound was evaluated for effective dose by subcutaneous pentylenetetrazole test after intraperitoneal administration of the compound; Not Effective. Format: functional, organism-based. The procedure, abridged:
as §1

Series [12] deals with Gallus gallus. The experiment in a line: Toxicity test (number of animals exhibiting toxicity / number of animals tested) at a dose of 50 mg/kg after 2 hr; 6/8. Type of series: organism-based. Further details: dose 50 mg/kg. Particulars: chicken, in vivo.
Series [13] has as its system Gallus gallus. Put plainly: Subcutaneous pentylenetetrazole test (ScMet) (number of animals protected / number of animals tested) at a dose of 30 mg/kg after 2 hr; 8/8. Type of series: functional.
Series [14] has as its system Gallus gallus. Put plainly: Toxicity test (number of animals exhibiting toxicity / number of animals tested) at a dose of 50 mg/kg after 0.50 hr; 4/8. Type of series: organism-based. Further details: dose 50 mg/kg. Particulars: chicken, in vivo, 0.5 h.
Series [15] concerns Gallus gallus. Put plainly: Subcutaneous pentylenetetrazole test (ScMet) (number of animals protected / number of animals tested) at a dose of 30 mg/kg after 0.25 hr; 4/8. Type of series: functional.
For series [16], the system named is Gallus gallus. Put plainly: Toxicity test (number of animals exhibiting toxicity / number of animals tested) at a dose of 50 mg/kg after 1 hr; 7/8. Format: organism-based. Also noted: dose 50 mg/kg. The conditions noted are these: chicken, in vivo.
Series [17] relates to Gallus gallus. The experiment in a line: Toxicity test (number of animals exhibiting toxicity / number of animals tested) at a dose of 30 mg/kg after 0.25 hr; 0/8. Also noted: dose 30 mg/kg. The conditions noted are these: chicken, in vivo. Format: organism-based.
For series [18], the system named is Gallus gallus. Put plainly: Toxicity test (number of animals exhibiting toxicity / number of animals tested) at a dose of 30 mg/kg after 4 hr; 8/8. Type of series: organism-based. Also noted: dose 30 mg/kg. Particulars: chicken, in vivo.
Series [19] relates to Gallus gallus. Put plainly: Subcutaneous pentylenetetrazole test (ScMet) (number of animals protected / number of animals tested) at a dose of 30 mg/kg after 0.50 hr; 4/8. Type of series: functional.
The subject of series [20] is Gallus gallus. Put plainly: Toxicity test (number of animals exhibiting toxicity / number of animals tested) at a dose of 30 mg/kg after 0.50 hr; 0/8. Particulars: chicken, in vivo, 0.5 h. Also noted: dose 30 mg/kg. Type of series: organism-based.
In series [21] the test system is Gallus gallus. The experiment in a line: Subcutaneous pentylenetetrazole test (ScMet) (number of animals protected / number of animals tested) at a dose of 30 mg/kg after 1 hr; 8/8. Format: functional.
In series [22] the test system is Gallus gallus. Put plainly: Toxicity test (number of animals exhibiting toxicity / number of animals tested) at a dose of 30 mg/kg after 1 hr; 1/8. Format: organism-based. Also noted: dose 30 mg/kg. Particulars: chicken, in vivo.
The subject of series [23] is Gallus gallus. The experiment in a line: Toxicity test (number of animals exhibiting toxicity / number of animals tested) at a dose of 30 mg/kg after 2 hr; 8/8. Type of series: organism-based. Also noted: dose 30 mg/kg. Particulars: chicken, in vivo.
The test system of series [24] is Gallus gallus. The experiment in a line: Toxicity test (number of animals exhibiting toxicity / number of animals tested) at a dose of 30 mg/kg after 6 h; 8/8. Particulars: chicken, in vivo. Format: organism-based. Also noted: dose 30 mg/kg.
The subject of series [25] is Gallus gallus. Put plainly: Anticonvulsant activity by maximal electroshock test at a dose of 30 mg/kg against young chicks after 30 min; 1/1. Type of series: functional.
For series [26], the system named is Gallus gallus. The experiment in a line: Anticonvulsant activity by subcutaneous pentylenetetrazole test at a dose of 100 mg/kg against young chicks after 30 min; 1/1. Type of series: functional.
Series [27] concerns Gallus gallus. The experiment in a line: Anticonvulsant activity by subcutaneous pentylenetetrazole test at a dose of 30 mg/kg against young chicks after 30 min; 1/1. Format: functional.
The test system of series [28] is Gallus gallus. Put plainly: Anticonvulsant activity by subcutaneous pentylenetetrazole test at a dose of 300 mg/kg against young chicks after 30 min; 0/0. Format: functional.
Series [29] deals with Gallus gallus. Put plainly: Anticonvulsant activity by subcutaneous pentylenetetrazole test at a dose of 30 mg/kg against young chicks after 4 hr; 1/1. Type of series: functional.
For series [30], the system named is Gallus gallus. The experiment in a line: Anticonvulsant activity by maximal electroshock test at a dose of 300 mg/kg against young chicks after 30 min; 1/1. Format: functional.
Series [31] concerns Gallus gallus. Put plainly: Anticonvulsant activity by subcutaneous pentylenetetrazole test at a dose of 300 mg/kg against young chicks after 30 min; 1/1. Format: functional.
In series [32] the test system is Gallus gallus. The experiment in a line: Anticonvulsant activity by maximal electroshock test at a dose of 100 mg/kg against young chicks after 30 min; 1/3. Format: functional.
The subject of series [33] is Gallus gallus. Put plainly: Toxicity test (number of animals exhibiting toxicity / number of animals tested) done at a dose 100 mg/kg against young chicks after 4 hr; […]. Format: organism-based. Also noted: dose 100 mg/kg. Particulars: chicken, in vivo.

Regarding `O=C1c2ccccc2C(=O)N1O`, the ED50 (as a rule, the dose that gives a 50% effect, or the effect in half of the subjects) in series [1] was 95.4 mg/kg. For the same molecule, the TPE in series [2] and in series [7] was 0.25 each time. For the same molecule, the “No. of animals protected/animals tested” value came out at 4 in series [3], 8 in series [4], 2 in series [6] and 0 in [8]. Besides, in [5], the PI was 0.99.

Regarding `O=C1CC2(CCCC2)C(=O)N1OCc1ccccc1`, the TPE in series [2] was determined as 0.25; in series [7] it was 4. The PI in series [5] turned out to be 4.5. The TD50 – broadly, the dose at which the toxic effect under study appears in half of the subjects – in series [9] is greater than 500 mg/kg.

As to `CCCC(CCC)C(=O)O` [VALPROIC ACID], the TPE in series [2] and in [7] was 0.25 in each case. Besides, the PI turned out to be 1.57 in [5] and 2.87 in series [10].

Take `CCC1(C)CC(=O)NC1=O` (stereo not given) [ETHOSUXIMIDE]: the TPE in series [2] and in series [7] was 0.5 each time.

`NC(=O)N1c2ccccc2C=Cc2ccccc21` [CARBAMAZEPINE]: the TPE in series [2] and in series [7] was 0.25 throughout. In addition, the ED50 result in series [11] is “inactive”.

As to `C=C(CON1C(=O)CCC1=O)C(=O)OC`, the “No. of animals protected/animals tested” value in series [12] came to 6; in series [13], 8; in series [14], 4; in series [15], 4; in series [16] it was 7; in [17], 0. The “No. of animals protected/animals tested” value in series [18] was 8; in series [19] it was 4; in [20], 0; in [21], 8; in [22] it was 1; in series [23] it was 8. Also, in series [24], the “No. of animals protected/animals tested” value is given as 8.

Regarding `CCC1(c2ccccc2)C(=O)NC(=O)NC1=O` [PHENOBARBITAL], the TPE in series [2] is 1; in series [7], 0.5.

Regarding `C=C(CON1C(=O)c2ccccc2C1=O)C(=O)OC`, the “No. of animals protected/animals tested” value in series [25] is given as 1; in series [26], 1; in [27], 1; in [3], 4; in [28] it was 0; in series [29] it was 1. Also, the “No. of animals protected/animals tested” value in series [30] turned out to be 1. The results for the TPE in [2] and in series [7] were 1 and 4, respectively. Moreover, the PI in series [10] was determined as 0.72.

As for `O=C1NC(=O)C(c2ccccc2)(c2ccccc2)N1` [PHENYTOIN], the TPE in series [2] and in series [7] was 2 each time. For the same molecule, the ED50 entry in series [11] is “inactive”.

As for `CCOC(=O)ON1C(=O)CCC1=O`, the “No. of animals protected/animals tested” value in series [31] came to 1; in series [32] it was 1; in [33], 4.

Turning to `O=C1c2cccc3cccc(c23)C(=O)N1[O-].[Na+]`, the TPE in [2] came to 0.25; in series [7], 4. Besides, the PI in [10] is reported as 0.84.
